Test results reported in ChEMBL document CHEMBL1125592, “Calcium channel blocking and positive inotropic activities of ethyl 5-cyano-1,4-dihydro-6-methyl-2-[(phenylsulfonyl)methyl]-4-aryl-3- pyridine-carboxylate and analogues. Synthesis and structure-activity relationships” (J Med Chem, 1991).
Activity calls are given as the source filed them. No cut-off for these calls is given here.

What was measured:
Rattus norvegicus [1] = species on record: Rattus norvegicus; experiment: Cardiovascular activity in isolated rat heart, concentration producing 25% increase in LV + dP/dtmax.; type: functional
Method in brief: (§1)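 Isolated Langendorff-perfused rat heart. Coronary flow (CF), LV +dP/dtmax and heart rate recorded during exposure to test agent. Value is the concentration giving a 25% rise in CF or in LV +dP/dtmax, mean ± SE. At least two hearts per compound.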

[2] = biological target: Voltage-gated L-type calcium channel (Rattus norvegicus, UniProt P22002+Q02485+P27732); experiment: Affinity to bind dihydropyridine receptor (DHP receptor) by inhibiting the radioligand [3H]nitrendipine; type: protein assay
Method in brief: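 [3H]nitrendipine displacement, rat brain cortical membranes. Each compound first screened at 1000 nM; if inhibition exceeded 40%, a four- to seven-point curve with unlabeled compound was run. IC50 generally mean of two experiments, each in triplicate. ">1000 nM" means under 40% inhibition of control binding at 1000 nM.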

Rattus norvegicus [3] = species on record: Rattus norvegicus; experiment: Cardiovascular activity in isolated rat heart, concentration producing 25% increase in CF (cardiac flow).; type: functional; method in brief: as §1
Rattus norvegicus [4] = species on record: Rattus norvegicus; experiment: Compound was tested for the cardiovascular activity in isolated rat heart. Value represents the concentration producing 25% increase in LV + dP/dtmax; NA indicates not active; type: functional; method in brief: as §1
Rattus norvegicus [5] = species on record: Rattus norvegicus; experiment: Compound was tested for the cardiovascular activity in isolated rat heart. Value represents the concentration producing 25% increase in CF (cardiac flow); NA indicates not active; type: functional; method in brief: as §1
Oryctolagus cuniculus [6] = species on record: Oryctolagus cuniculus; experiment: Vasorelaxant effect at a concentration of 10e-4 M on rabbit aortic rings previously contracted with 1.0 uM Norepinephrine.; type: functional, Aorta; design: unit not given here
Method in brief: (§2)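 Rabbit aortic rings precontracted with 50 mM KCl or 1.0 μM norepinephrine, then exposed to increasing concentrations of test agent. Relaxation recorded at each concentration.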

Oryctolagus cuniculus [7] = species on record: Oryctolagus cuniculus; experiment: Vasorelaxant effect at a concentration of 10e-6 M on rabbit aortic rings previously contracted with 1.0 uM Norepinephrine.; type: functional, Aorta; design: unit not given here; method in brief: as §2
Oryctolagus cuniculus [8] = species on record: Oryctolagus cuniculus; experiment: Vasorelaxant effect at a concentration of 10e-7 M on rabbit aortic rings previously contracted with 50 mM KCl.; type: functional, Aorta; design: unit not given here; method in brief: as §2
Oryctolagus cuniculus [9] = species on record: Oryctolagus cuniculus; experiment: Vasorelaxant effect at a concentration of 10e-5 M on rabbit aortic rings previously contracted with 50 mM KCl.; type: functional, Aorta; design: unit not given here; method in brief: as §2
Oryctolagus cuniculus [10] = species on record: Oryctolagus cuniculus; experiment: Vasorelaxant effect at a concentration of 10e-4 M on rabbit aortic rings previously contracted with 50 mM KCl.; type: functional, Aorta; design: unit not given here; method in brief: as §2
Oryctolagus cuniculus [11] = species on record: Oryctolagus cuniculus; experiment: Vasorelaxant effect at a concentration of 10e-7 M on rabbit aortic rings previously contracted with 1.0 uM Norepinephrine.; type: functional, Aorta; design: unit not given here; method in brief: as §2
Oryctolagus cuniculus [12] = species on record: Oryctolagus cuniculus; experiment: Vasorelaxant effect at a concentration of 10e-5 M on rabbit aortic rings previously contracted with 1.0 uM Norepinephrine.; type: functional, Aorta; design: unit not given here; method in brief: as §2
Oryctolagus cuniculus [13] = species on record: Oryctolagus cuniculus; experiment: Vasorelaxant effect at a concentration of 10e-6 M on rabbit aortic rings previously contracted with 50 mM KCl.; type: functional, Aorta; design: unit not given here; method in brief: as §2
Rattus norvegicus [14] = species on record: Rattus norvegicus; experiment: Compound was tested for its effect on ventricular cantractility in isolated rat hearts.; type: functional, Cardiac ventricle
Method in brief: (§3)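 Coronary vasodilation and ventricular contractility measured in isolated Langendorff-perfused rat hearts. EC25 (concentration raising the parameter by 25%) given as mean ± SEM of four to six hearts.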

Rattus norvegicus [15] = species on record: Rattus norvegicus; experiment: Compound was tested for its effect on coronary vasodilator in isolated rat hearts.; type: functional; method in brief: as §3

Compound	EC25 (Rattus norvegicus [1])	IC50 [2]	EC25 (Rattus norvegicus [3])	also measured
CCOC(=O)C1=C(C[S+]([O-])c2ccccc2)NC(C)=C(C#N)C1c1ccccc1C(F)(F)F (stereo in doubt; 29a)	120 nM	1600 nM	–	–
CCOC(=O)C1=C(C[S+]([O-])c2ccccc2)NC(C)=C(C#N)C1c1ccccc1C(F)(F)F (stereo in doubt; 29b)	170 nM	2800 nM	1300 nM	–
CCO/C(O)=C1\C(CS(=O)(=O)c2ccc(Cl)cc2)=NC(C)=C(C#N)C1c1ccccc1C(F)(F)F (centres undefined)	–	91 nM	550 nM	EC25 (Rattus norvegicus [4]): inactive
CCO/C(O)=C1\C(CS(=O)(=O)c2ccncc2)=NC(C)=C(C#N)C1c1ccccn1 (centres undefined)	–	> 1000 nM	–	EC25 (Rattus norvegicus [4]): inactive; EC25 (Rattus norvegicus [5]): inactive
CC1=C(C#N)C(c2ccccc2C(F)(F)F)/C(=C(\O)OC(C)C)C(CS(=O)(=O)c2ccccc2)=N1 (centres undefined)	inactive	390 nM	<100 nM	–
CCO/C(O)=C1\C(C[S+]([O-])c2ccc(OC)cc2)=NC(C)=C(C#N)C1c1ccccc1C(F)(F)F (centres undefined)	–	1200 nM	300 nM	EC25 (Rattus norvegicus [4]): inactive
CCO/C(O)=C1\C(C[S+]([O-])c2ccncc2)=NC(C)=C(C#N)C1c1ccccc1C(F)(F)F (centres undefined)	1200 nM	1100 nM	inactive	–
CCOC(=O)C1=C(C[S+]([O-])c2ccccc2)N(CCN(CC)CC)C(C)=C(C#N)C1c1ccccc1C(F)(F)F (centres undefined)	330 nM	> 1000 nM	500 nM	–
CCO/C(O)=C1\C(CS(=O)(=O)c2ccccc2)=NC(C)=C(C#N)C1c1ccccc1C(F)(F)F (centres undefined)	110 nM	120 nM	70 nM	Vasorelaxant effect (Oryctolagus cuniculus [6]): 23; Vasorelaxant effect (Oryctolagus cuniculus [7]): 7; Vasorelaxant effect (Oryctolagus cuniculus [8]): 4; Vasorelaxant effect (Oryctolagus cuniculus [9]): 67; Vasorelaxant effect (Oryctolagus cuniculus [10]): 80; Vasorelaxant effect (Oryctolagus cuniculus [11]): 5; Vasorelaxant effect (Oryctolagus cuniculus [12]): 13; Vasorelaxant effect (Oryctolagus cuniculus [13]): 24
CCO/C(O)=C1\C(C(C)S(=O)(=O)c2ccccc2)=NC2=C(C(=O)CCC2)C1c1ccccc1C(F)(F)F (centres undefined)	<100 nM	–	1400 nM	–
CCO/C(O)=C1\C(CS(=O)(=O)c2ccccc2)=NC(C)=C(C#N)C1c1cccc([N+](=O)[O-])c1 (centres undefined)	520 nM	300 nM	510 nM	–
CC1=C(C#N)C(c2ccccc2C(F)(F)F)/C(=C(\O)OCCN2CCCCC2)C(C[S+]([O-])c2ccccc2)=N1 (centres undefined)	–	> 1000 nM	–	EC25 (Rattus norvegicus [4]): inactive; EC25 (Rattus norvegicus [5]): inactive
CCO/C(O)=C1\C(C[S+]([O-])c2ccccc2Cl)=NC(C)=C(C#N)C1c1ccccc1C(F)(F)F (centres undefined)	200 nM	> 1000 nM	260 nM	–
CCO/C(O)=C1\C(C[S+]([O-])c2ccncc2)=NC(C)=C(C#N)C1c1ccccn1 (centres undefined)	–	> 1000 nM	–	EC25 (Rattus norvegicus [4]): inactive; EC25 (Rattus norvegicus [5]): inactive
CCO/C(O)=C1\C(CS(=O)(=O)c2ccccc2Cl)=NC(C)=C(C#N)C1c1ccccc1C(F)(F)F (centres undefined)	360 nM	> 500 nM	350 nM	–
CCO/C(O)=C1\C(CS(=O)(=O)c2ccccc2F)=NC(C)=C(C#N)C1c1ccccc1C(F)(F)F (centres undefined)	390 nM	> 1000 nM	90 nM	–
CCOC(=O)C1=C(CS(=O)(=O)c2ccncc2)NC(C)=C(C#N)C1c1ccccc1C(F)(F)F (stereo in doubt; 54B)	–	–	–	EC25 (Rattus norvegicus [14]): 888 nM; EC25 (Rattus norvegicus [15]): 1622 nM
CCOC(=O)C1=C(CS(=O)(=O)c2ccccc2)N(C)C2=C(C(=O)CCC2)C1c1ccccc1C(F)(F)F (centres undefined)	<100 nM	–	180 nM	–
CCOC(=O)C1=C(C[S+]([O-])c2ccccc2)NC(C)=C(C#N)C1c1cccc([N+](=O)[O-])c1 (stereo in doubt; 32a)	–	–	–	EC25 (Rattus norvegicus [5]): inactive
